Assay results of several laboratories.
Compare with care: the assays were run in different laboratories.

| Compound | assay | test system | setting | quantity | value |
| --- | --- | --- | --- | --- | --- |
| Cc1cc2c(C(=O)O)cccc2n1-c1nc2c(c(NCc3ccccc3)n1)CCCN2 | metabolic stability | dog, liver microsomes | 1 µM, pH 7.4 | microsomal CLint | 1.15 µL/min/mg |
| CC(C)n1ncc2c(C(=O)NCC3(C)CNC3)cc(C3CC3)nc21 |  | female BALB/c mouse, plasma | intraperitoneal, 50 mg/kg, 2 h | concentration | 2230 ng/mL |
| CONC(=O)c1cccc2c1cc(C)n2-c1nc2c(c(NCc3ccccc3)n1)CCCN2 | metabolic stability | dog, liver microsomes | 1 µM, pH 7.4 | microsomal CLint | 84 µL/min/mg |
| Cc1nc2ccc(OCc3ccc(C(F)(F)F)cc3)cc2[nH]1 |  | male BALB/c mouse, brain | intravenous, 1 mg/kg, 3 h | concentration | 402 ng/g |
| O=C(O)CC[C@H](NC(=O)N[C@@H](CCCCNC(=O)[C@H](Cc1ccc2ccccc2c1)NC(=O)[C@H]1CC[C@H](CNC(=O)CN2CCN(CC(=O)O)CCN(CC(=O)O)CCN(CC(=O)O)CC2)CC1)C(=O)O)C(=O)O | shake flask | water |  | logP | -1.01 |
| Cc1ccccc1CN1C(=O)C2=C(CCN(Cc3ccccc3)C2)N2CCN=C12 | potentiometric | water |  | logP | 3.09 |
| Cc1ccc2c(c1)C(=O)[C@]1(O)CCN(c3ccc4nc(C)ccc4c3)C1=N2 |  | mouse, brain | intraperitoneal, 10 mg/kg, 30 min, single dose | concentration | 1000 nM |
| O=C1CCC(N2Cc3cc(CO)c(F)cc3C2=O)C(=O)N1 (stereo not drawn) |  | male CD-1 mouse, plasma | intravenous, 1 mg/kg, 1.02 min | concentration | 1790 ng/mL |
| C=CC(=O)NC1CCN(c2ncc3ncnc(Nc4ccc(Oc5ccc6c(c5)ncn6C)c(C)c4)c3n2)CC1 |  |  | pH 7.4 | logP | 4.7 |
| NCc1cc2c(cc1F)C(=O)N(C1CCC(=O)NC1=O)C2 (stereo not drawn) |  | male CD-1 mouse, plasma | intravenous, 1 mg/kg, 30 min | concentration | 33.2 ng/mL |
| Cc1nsc(-c2nnc3n2CCN(C(=O)c2ccc(F)cc2)[C@@H]3C)n1 |  |  |  | logP | 1.5 |
| Cc1cccc(CNC(=O)c2cn(CCNC(=O)c3ccccc3Sc3c([N+](=O)[O-])ncn3C)c3cc4c(cc3c2=O)OCO4)n1 | metabolic stability | cynomolgus monkey, blood | 1 µM, whole blood | half-life | 5.92 h |
